T cruzi repl = T. cruzi replication inhibition; inhibition, % (concentration not given with the values); AID 1885; actives 1.4% (n = 300,000); T. cruzi beta-gal in NIH3T3, luminescence, 90 h;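 active = mean inhibition across valid replicates above about 55%, limit read from the data; inconclusive = mean below that limit but half or more replicates reach it; inactive = mean below it, under half of replicates reach it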;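 note: signal also drops with host cell toxicity which is not excluded here; higher percent means less beta-gal luminescence so fewer parasites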
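System: mouse NIH/3T3 fibroblasts infected with β-gal-expressing T. cruzi Tulahuen C4 / Input: NIH/3T3 cells, 5,000 per well / Buffer or medium: Low-serum DMEM with 2% FBS / Probe or stimulus: 5000 reporter trypomastigotes per well / Schedule: ≥90 h infection period, 3 h prior cell attachment / Measured by: GalScreen luminescence, 60 min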
Mdm2-MdmX inh = inhibitors of human Mdm2/MdmX interaction; O15151+Q00987; SaOS-2 split-luciferase Mdm2/MdmX complementation, luminescence; inhibition, % at 8 µM; actives 3% (n = 330,000); AID 485346;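 active = inhibition of at least 50% at 8 µM in the primary screen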
Target sequence (O15151 whole entry, looked up): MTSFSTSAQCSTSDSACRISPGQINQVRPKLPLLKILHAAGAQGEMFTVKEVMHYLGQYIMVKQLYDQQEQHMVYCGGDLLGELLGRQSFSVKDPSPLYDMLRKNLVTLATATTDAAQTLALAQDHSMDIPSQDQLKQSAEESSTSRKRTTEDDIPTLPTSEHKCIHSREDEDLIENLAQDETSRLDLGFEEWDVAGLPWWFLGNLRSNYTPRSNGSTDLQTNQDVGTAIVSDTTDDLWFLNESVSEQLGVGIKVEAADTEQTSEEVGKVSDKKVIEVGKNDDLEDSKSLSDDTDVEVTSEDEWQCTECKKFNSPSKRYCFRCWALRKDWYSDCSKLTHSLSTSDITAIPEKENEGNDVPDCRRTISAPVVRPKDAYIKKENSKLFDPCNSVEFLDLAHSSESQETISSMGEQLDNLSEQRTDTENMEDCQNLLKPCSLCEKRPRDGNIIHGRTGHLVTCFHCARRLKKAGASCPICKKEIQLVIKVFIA
Target sequence (Q00987 whole entry, looked up): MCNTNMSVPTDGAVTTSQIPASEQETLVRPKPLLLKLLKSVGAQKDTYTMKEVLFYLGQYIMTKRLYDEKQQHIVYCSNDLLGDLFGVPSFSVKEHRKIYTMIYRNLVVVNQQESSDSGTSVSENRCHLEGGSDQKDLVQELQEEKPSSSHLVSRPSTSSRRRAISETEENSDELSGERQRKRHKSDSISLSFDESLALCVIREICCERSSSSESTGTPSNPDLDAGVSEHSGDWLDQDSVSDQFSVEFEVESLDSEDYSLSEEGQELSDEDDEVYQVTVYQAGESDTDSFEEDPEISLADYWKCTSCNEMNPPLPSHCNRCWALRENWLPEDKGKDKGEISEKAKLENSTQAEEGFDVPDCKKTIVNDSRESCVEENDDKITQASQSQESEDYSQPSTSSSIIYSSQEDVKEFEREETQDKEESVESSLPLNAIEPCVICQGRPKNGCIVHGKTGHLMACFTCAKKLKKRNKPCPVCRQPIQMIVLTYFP
Beta cell apopt = blocks beta cell apoptosis | protection from apoptosis, % (no concentration beside the values) | actives 0.8% (n = 300,000) | AID 435005 | INS-1E cytokine-induced death, ATP luminescence, 48 h; percent of positive-control rescue, neutral wells zero;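 active = Every replicate reaches about 75%, or at least half do and their mean reaches it too, limit read from the data; inconclusive = At least half of replicates reach the limit but their mean does not; inactive = Under half of replicates reach the limit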;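 note: higher means more ATP so stronger rescue from cytokine killing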
Calb FLC = C. albicans growth modulation with fluconazole; C. albicans CaCi-2 + fluconazole, Alamar Blue growth, 48 h; growth inhibition, % (test concentration not listed); actives 0.57% (n = 300,000); AID 1979;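 active = growth inhibition above about 58% in most replicates, limit read from the data, passing the limit was not always enough; inconclusive = exactly half the replicates above a set limit; inactive = most replicates below a set limit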;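 note: all wells also contain fluconazole at 8 µg/ml as a sub-toxic cotreatment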
SKKanGAS inh = inhibitors of SKKanGAS S. pyogenes growth in kanamycin (SK-promoter or general growth effect). BacTiter-Glo, 6 h. inhibition, % at 7.5 µM. actives 1.3% (n = 300,000). AID 1662;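 active = mean replicate score, as percent of positive control median, at least 50; inconclusive = mean below 50 but one replicate at or above 50; inactive = mean and every replicate below 50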;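 note: strain carries kanamycin resistance gene driven by streptokinase promoter and grows in 40 µg/ml kanamycin; loss of luminescence reflects streptokinase promoter inhibition or plain growth inhibition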
CSC inhib = blocks cancer stem cells. cancer stem cell-like cells viability, luminescence. inhibition, % at 7.5 µM. actives 1.1% (n = 300,000). AID 2717; in the data active = inhibition above about 75%; inconclusive = no clear call, values can overlap the other calls; tested in HMLE shEcad cells
Of the large screens only hits and unclear results are named; the others gave an inactive call. This is a sample that favours compounds with a hit; in the whole collection about 5.7% have one here.

CCc1c(C)c2ccc(OCC(=O)NCC3CCC(C(=O)O)CC3)cc2oc1=O (stereo unspecified)	none
CCOC(=O)c1ccc(NC(=O)c2ccccc2)cc1	none
Cc1ccc(C(=O)Nc2cccc(C(=O)NCc3ccccc3)c2)o1	none
COc1ccccc1/C=N/NC(=O)c1c(-c2ccccc2)noc1C	none
C/C(=N\NC(=O)c1cc2ccccc2cc1O)c1cccs1	T cruzi repl 55, SKKanGAS inh 71
CC1CCCCN1C(=S)NC(=O)c1cc(Br)ccc1Cl (stereo unspecified)	none (no result: T cruzi repl, Calb FLC, SKKanGAS inh)
C/C(=N/NC(=O)C(O)(c1ccccc1)c1ccccc1)c1ccc([N+](=O)[O-])o1	T cruzi repl 75.0, Calb FLC inconclusive
Cc1nn(-c2ccccc2)c(C)c1/C=N/NC(=O)c1cc(-c2ccc(Br)s2)[nH]n1	SKKanGAS inh 50.7, CSC inhib 75.8
Oc1ccccc1/C=N/Nc1nc2ccccc2o1	T cruzi repl 56, Beta cell apopt 98, SKKanGAS inh 106, CSC inhib inconclusive
S=c1[nH]nc(-c2cc(-c3ccccc3)n[nH]2)n1/N=C/c1cccc(Cl)c1	SKKanGAS inh 60.0
O=C(c1cc(COc2ccc(F)cc2Cl)on1)N(Cc1ccncc1)CC1CCCO1 (stereo unspecified)	T cruzi repl 69.6
CN(C)S(=O)(=O)Oc1cccc(C(=O)Nc2cccc(Cl)c2)c1	Calb FLC 108
O=C(COC(=O)Cn1cnc2ccccc21)Nc1ccc(OC(F)F)cc1	none (no result: T cruzi repl, Calb FLC, SKKanGAS inh)
CCC/C(=C1/c2ccccc2C(=O)N1c1ccccc1)c1ccc2c(c1)OCCO2	CSC inhib 88.8 (no result: T cruzi repl, Calb FLC, SKKanGAS inh)
O=C(Nc1ccccc1N1CCN(C(=O)c2ccc(Cl)cc2)CC1)c1ccc(Br)cc1	T cruzi repl 64.1 (no result: Beta cell apopt)
CCn1c(SCC(=O)Nc2ccc3c(c2)OCCO3)nnc1C1CC1	none
NC[C@@H]1O[C@H](C23CC4CC(CC(C4)C2)C3)Cc2c1ccc(O)c2O	Calb FLC 101
COc1ccc(NC(=O)CSc2nc(O)cc(=O)n2-c2ccccc2)cc1	SKKanGAS inh 88
Cn1ncc([N+](=O)[O-])c1C(=O)NC1CCCCC1	none
Nc1nc2n[nH]nc2c(=O)[nH]1	T cruzi repl 68
Oc1ccc(CN2CCN(Cc3ccccc3)CC2)c2cccnc12	T cruzi repl 64, Calb FLC 60
Cc1ccc(C(=O)N2CCN(S(=O)(=O)c3ccc(Br)cc3)CC2)o1	none (no result: CSC inhib)
COc1ccc(CC(=O)NCC2CCCN(Cc3ccc(SC)cc3)C2)cc1 (stereo unspecified)	T cruzi repl 67.8
CCC(C)(C)n1nnnc1C(c1ccc(C)cc1)N(Cc1ccco1)Cc1cccs1 (stereo unspecified)	T cruzi repl 55
COc1cccc(-c2ncc3ccccc3c2COC(=O)c2cccc(Br)c2)c1	none (no result: T cruzi repl, Calb FLC, SKKanGAS inh)
Fc1ccc2[nH]c3c(Cl)ncnc3c2c1	none
CCn1c(O)c(N=NC(=O)C(O)c2ccccc2)c2ccccc21 (stereo unspecified)	none
Cc1ccc(C)c(N(CC(=O)N/N=C/c2ccc(-c3ccc([N+](=O)[O-])cc3)o2)S(=O)(=O)c2ccccc2)c1	T cruzi repl 72
COc1ccc(CNc2oc(Cc3cccc4ccccc34)nc2C#N)cc1	SKKanGAS inh 54
COc1ccccc1CNc1ccc(CNc2ncn[nH]2)cc1	none
COC(=O)c1c(NC(=O)c2ccccc2)sc2c1CC(C)(C)OC2	CSC inhib 80
Cc1ccc(/C=C\c2nccc3c2[nH]c2ccccc23)cc1	CSC inhib 83
COc1nc(N/N=C/c2ccc(-c3cccc([N+](=O)[O-])c3)o2)nc(N2CCOCC2)n1	none (no result: Mdm2-MdmX inh, Beta cell apopt, CSC inhib)
Nc1ccc(-c2nc3nc(N)nc(N)c3nc2-c2ccc(N)cc2)cc1	SKKanGAS inh 62.2
COc1ccc(-c2c[n+]3c(n2-c2ccccc2)SCC3)cc1	T cruzi repl 61.2 (no result: Beta cell apopt)
Cc1cccc(N2CCN(C(=O)CCCCCn3c(=S)[nH]c4ccc(N5CCOCC5)cc4c3=O)CC2)c1C	T cruzi repl 65
O=[N+]([O-])c1cc2c(cc1/C=N\NS(=O)(=O)c1ccccc1)OCO2	none
O=C(Cc1ccccc1)N[C@@H]1c2ccccc2CC[C@@H]1OCc1ccccc1	none (no result: T cruzi repl, Beta cell apopt, Calb FLC, SKKanGAS inh, CSC inhib)
CN1CCN(C2=Cc3ccccc3Sc3cc(F)c(F)cc32)CC1	none
COc1cc2c(cc1OC)C(COc1cc(C)cc(C)c1)N(C(C)=O)CC2 (stereo unspecified)	none
O=C(c1ccc2c(c1)OCO2)N1CCC2(CC1)Oc1ccc(F)cc1C(=O)C21CC(c2cccnc2)=NO1 (stereo unspecified)	Calb FLC 77
O=C(Cc1ccc(-c2ccccc2)cc1)NCc1ccccc1	none (no result: Beta cell apopt, CSC inhib)
CCOc1ccc(N/C(C)=C/C(=O)c2ccc(C)o2)cc1	T cruzi repl 60
O=C(NCCCN1CCOCC1)c1ccc2c(c1)N(Cc1ccc(Cl)cc1)C(=O)c1ccccc1S2=O (stereo unspecified)	none
Cc1ccc(OCC(=O)Nc2nc(-c3ccccn3)cs2)c(C)c1	SKKanGAS inh 96.7 (no result: CSC inhib)
C/C(=C\C(=O)OCCCCCCCCC(=O)O)C[C@@H]1OC[C@H](C[C@@H]2O[C@H]2[C@@H](C)[C@H](C)O)[C@@H](O)[C@H]1O	SKKanGAS inh 103.5 (no result: Calb FLC)
C=CCNC(=O)Nc1ccc(Br)cc1Cl	Calb FLC inconclusive
CCn1c(=O)c(C(=O)NNC(=O)Cc2ccccc2)c(O)c2ccccc21	SKKanGAS inh 54.3
Cc1cc(Br)c2c(c1)/C(=C/C(=O)c1cccs1)C(=O)N2	T cruzi repl 58.4
COc1ccc([C@H]2CC(=O)C=C(c3c(C)cc(C)cc3C)C2)cc1	none (no result: T cruzi repl, Calb FLC, SKKanGAS inh)
O=[N+]([O-])c1nn(-c2ccccc2)n(O)c1=NCCc1ccccc1	T cruzi repl 58.3
CCc1ccc2c(c1)/C(=C/C(=O)c1cccs1)C(=O)N2	Calb FLC 98.0
O=C(NCc1n[nH]c(=S)n1-c1ccc(Cl)c(Cl)c1)c1ccco1	none
Nc1ccccc1SCC(=O)Nc1nc(-c2ccccc2)cs1	CSC inhib 127
Cc1onc(-c2ccccc2Cl)c1C(=O)Nc1sc2c(c1C#N)CCC2	Calb FLC 77
O=C(c1ccc(Cn2c(=S)[nH]c3ccc(N4CCOCC4)cc3c2=O)cc1)N1CCN(c2ccc(F)cc2)CC1	T cruzi repl 85
CCNC(=S)N/N=C1\C(=O)c2cccc3cccc1c23	none
O=C(COc1ccccc1C(=O)NCc1ccncc1)Nc1ccc(Br)cc1	T cruzi repl 57.2
